Measurements: article PMC3839042 (Biochemistry, 2013)

Key:
S100A2 [1] = biological target: T1, S100A2 (Homo sapiens, UniProt P29034); assay: Acrylamide dynamic quenching of peptide Trp in S100A2 complex; assay type: binding; conditions: Stern-Volmer constant
Summary of the method: (§1)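 Trp quenching was run on 4–8 μM peptide with or without saturating S100 protein, in binding buffer (20 mM Tris, 0.2 mM EDTA, 1 mM TCEP, pH 7.5) containing 5 mM CaCl2 or 5 mM EDTA. Acrylamide was titrated to about 0.6 M final. Intensities were dilution-corrected, fitted to a modified Stern-Volmer equation with a static term, and averages reported.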

S100P [2] = biological target: T2, S100P (Homo sapiens, UniProt P25815); assay: ITC titration of TRTK12 peptides with S100P; assay type: binding; conditions: for ΔCp, exp: heat capacity change upon binding, slope of ΔHcal vs temperature, ITC
T2 sequence (P25815 1-95): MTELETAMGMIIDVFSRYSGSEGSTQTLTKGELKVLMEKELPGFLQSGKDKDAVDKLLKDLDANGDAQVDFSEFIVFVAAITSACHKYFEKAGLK

S100B [3] = biological target: T3, S100B (Homo sapiens, UniProt P04271); assay: Acrylamide dynamic quenching of peptide Trp in S100B complex; assay type: binding; conditions: Stern-Volmer constant
T3 sequence (P04271 2-92 limits assumed): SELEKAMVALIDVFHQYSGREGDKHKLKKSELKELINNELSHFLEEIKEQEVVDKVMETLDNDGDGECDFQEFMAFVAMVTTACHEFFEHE
Summary of the method: as §1

S100A2 [4] = biological target: T1, S100A2; assay: ITC titration of TRTK12 peptides with S100A2; conditions: heat capacity change upon binding, slope of ΔHcal vs temperature
S100P [5] = biological target: T2, S100P; assay: Steady-state emission fluorescence titration with S100P; assay type: binding; conditions: Trp emission
S100B [6] = biological target: T3, S100B; assay: ITC titration of TRTK12 peptides with S100B; assay type: binding
[7] = ITC fit, Equation 1, 5 mM CaCl2

T1 sequence (P29034 whole entry): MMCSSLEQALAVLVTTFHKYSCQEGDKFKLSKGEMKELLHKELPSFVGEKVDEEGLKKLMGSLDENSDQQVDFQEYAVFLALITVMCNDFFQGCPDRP

S100A2+Peptide KSV (S100A2 [1]; 5 mM CaCl2) [M⁻¹]	ΔCp, exp (S100P [2]) [kJ·mol^−1·K^−1]	S100B+Peptide KSV (S100B [3]; saturating S100B, 5 mM CaCl2) [M⁻¹]	ΔCp, exp (S100A2 [4]) [kJ·mol^−1·K^−1]	changes in the emission fluorescence intensity of the tryptophan upon peptide binding or dissociation (S100P [5])	S100A2+Peptide KSV (S100A2 [1]; in the presence of 150mM NaCl)	S100B+Peptide KSV (S100B [3]; in the presence of 150mM NaCl)	Kd (S100B [6]) [nM]	stoichiometry n (peptides per S100P dimer) (S100P [2]; [7])	stoichiometry n (peptides per S100B dimer) (S100B [6]; [7])	SMILES
4.3 ± 0.2	−0.9 ± 0.1	2.4 ± 0.1	−0.8 ± 0.1	–	–	–	–	–	–	CC[C@H](C)[C@H](NC(=O)[C@H](CCCCN)NC(=O)[C@H](CC(N)=O)NC(=O)[C@H](Cc1c[nH]c2ccccc12)NC(=O)[C@H](CC(=O)O)NC(=O)[C@@H](NC(=O)[C@H](CCCCN)NC(=O)[C@@H](NC(=O)[C@H](CCCNC(=N)N)NC(=O)[C@H](C)NC(C)=O)[C@@H](C)O)[C@@H](C)CC)C(=O)N[C@@H](CC(C)C)C(=O)N[C@@H](CO)C(N)=O [TRTKM1]
8.9 ± 0.2	−1.2 ± 0.1	2.8 ± 0.1	−0.9 ± 0.1	no observable changes	–	–	–	–	–	CC[C@H](C)[C@H](NC(=O)[C@H](CCCCN)NC(=O)[C@H](CC(N)=O)NC(=O)[C@H](Cc1c[nH]c2ccccc12)NC(=O)[C@H](CC(=O)O)NC(=O)[C@H](C)NC(=O)[C@H](CCCCN)NC(=O)[C@@H](NC(=O)[C@H](CCCNC(=N)N)NC(=O)[C@@H](NC(C)=O)[C@@H](C)O)[C@@H](C)O)C(=O)N[C@@H](CC(C)C)C(=O)N[C@@H](CO)C(N)=O [TRTKM5]
–	−0.9 ± 0.1	–	−0.7 ± 0.1	no observable changes	4.7 ± 0.1 ^a M^−1	3.7 ± 0.1 ^a M^−1	–	–	–	CC[C@H](C)[C@H](NC(=O)[C@H](CCCCN)NC(=O)[C@@H](NC(=O)[C@H](CCCNC(=N)N)NC(=O)[C@@H](NC(C)=O)[C@@H](C)O)[C@@H](C)O)C(=O)N[C@@H](C)C(=O)N[C@@H](Cc1c[nH]c2ccccc12)C(=O)N[C@@H](CC(N)=O)C(=O)N[C@@H](CCCCN)C(=O)N[C@H](C(=O)N[C@@H](CC(C)C)C(=O)N[C@@H](CO)C(N)=O)[C@@H](C)CC [TRTKM6]
6.1 ± 1.1	−1.0 ± 0.1	7.2 ± 0.2	−0.4 ± 0.1	no observable changes	–	–	1700 ± 100	–	–	CC[C@H](C)[C@H](NC(=O)[C@H](C)NC(=O)[C@H](CC(N)=O)NC(=O)[C@H](Cc1c[nH]c2ccccc12)NC(=O)[C@H](CC(=O)O)NC(=O)[C@@H](NC(=O)[C@H](CCCCN)NC(=O)[C@@H](NC(=O)[C@H](CCCNC(=N)N)NC(=O)[C@@H](NC(C)=O)[C@@H](C)O)[C@@H](C)O)[C@@H](C)CC)C(=O)N[C@@H](CC(C)C)C(=O)N[C@@H](CO)C(N)=O [TRTKM9]
–	−1.3 ± 0.1	7.5 ± 0.1	–	–	–	–	–	–	–	CC[C@H](C)[C@H](NC(=O)[C@H](CCCCN)NC(=O)[C@@H](NC(=O)[C@H](CCCNC(=N)N)NC(=O)[C@@H](NC(C)=O)[C@@H](C)O)[C@@H](C)O)C(=O)N[C@@H](CC(=O)O)C(=O)N[C@@H](Cc1c[nH]c2ccccc12)C(=O)N[C@@H](CC(N)=O)C(=O)N[C@@H](CCCCN)C(=O)N[C@@H](C)C(=O)N[C@@H](CC(C)C)C(=O)N[C@@H](CO)C(N)=O [TRTKM10]
8.7 ± 0.2	−1.8 ± 0.1	7.2 ± 0.1	−1.6 ± 0.1	–	–	–	–	1	1	CC[C@H](C)[C@H](NC(=O)[C@H](CCCCN)NC(=O)[C@H](CC(N)=O)NC(=O)[C@H](Cc1c[nH]c2ccccc12)NC(=O)[C@H](CC(=O)O)NC(=O)[C@@H](NC(=O)[C@H](CCCCN)NC(=O)[C@@H](NC(=O)[C@H](CCCNC(=N)N)NC(=O)[C@@H](NC(C)=O)[C@@H](C)O)[C@@H](C)O)[C@@H](C)CC)C(=O)N[C@@H](C)C(=O)N[C@@H](CO)C(N)=O [TRTKM11]
